Among the data in ChEMBL document CHEMBL1667787, “Synthesis and in vitro cytotoxicity evaluation of some fluorinated hexahydropyrimidine derivatives” (Bioorg Med Chem Lett, 2011) are IC50 values, retold here.

This test in a line: Cytotoxicity against human COLO320 cells after 72 hrs by Alamar Blue assay. The format is functional, cell-based. Conditions: COLO 320, 72 h. In short, it runs like this:
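COLO 320 HSR cells (ATCC) kept in RPMI 1640 with 10% FBS, bicarbonate, pyruvate, Hepes and antibiotics at 37 °C, 5% CO2. Seeded 1 × 10^4 cells/well, attached 24 h, then exposed 72 h to compound or DMSO vehicle. AlamarBlue added 1:10, incubated overnight at 37 °C, fluorescence read at 560 nm excitation/590 nm emission. Triplicates, means; IC50 by linear regression.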

Some results are limits rather than exact numbers.

For orientation: IC50 means the point on the concentration scale where inhibition reaches its midpoint. The low end stands for greater potency, the high end for weaker potency. The compound `CCOC(=O)[C@@H]1[C@@H](c2ccccc2Br)NC(=S)N[C@@]1(O)C(F)(F)F` yielded an IC50 of 73 µM.

In turn, `O=C(c1ccco1)[C@@H]1[C@@H](c2ccccc2)NC(=S)N[C@@]1(O)C(F)(F)F` registered an IC50 of 63 µM.

`O=C(c1cccs1)[C@@H]1[C@@H](c2ccc3c(c2)OCO3)NC(=S)N[C@@]1(O)C(F)(F)F` returned an IC50 of 62.5 µM.

In turn, `CCOC(=O)[C@@H]1[C@@H](c2cccc(C#N)c2)NC(=S)N[C@@]1(O)C(F)(F)F` returned an IC50 greater than 100 µM.

Take `CCOC(=O)[C@@H]1[C@@H](c2cccc(O)c2)NC(=S)N[C@@]1(O)C(F)(F)F`: the IC50 was greater than 100 µM.

With `COC(=O)[C@@H]1[C@@H](c2cccc(O)c2)NC(=S)N[C@@]1(O)C(F)(F)F`, the IC50 is greater than 100 µM.

In turn, `COc1ccc([C@H]2NC(=S)N[C@@](O)(C(F)(F)F)[C@@H]2C(=O)c2ccco2)cc1` registered an IC50 of 11.5 µM.

Turning to `CCOC(=O)C1=C(C(F)(F)F)NC(SCC(=O)c2ccc(C(F)(F)F)cc2)NC1c1ccc2c(c1)OCO2` (stereo unspecified), the IC50 turned out to be 8.1 µM. This IC50 and that of the compound before are within 1.5-fold of each other.

The compound `O=C(c1ccco1)[C@@H]1[C@@H](c2cccc(O)c2)NC(=S)N[C@@]1(O)C(F)(F)F` yielded a half-maximal inhibitory concentration (IC50) greater than 100 µM.

With `COc1ccc([C@H]2NC(=S)N[C@@](O)(C(F)(F)F)[C@@H]2C(=O)c2cccs2)cc1`, half-maximal inhibition (IC50) required 75 µM. This lies in the double-digit micromolar range.

`CCOC(=O)[C@@H]1[C@@H](c2ccc(F)cc2)NC(=S)N[C@@]1(O)C(F)(F)F`: half-maximal inhibition (IC50) was put at 75 µM.

`O=C(c1ccco1)[C@@H]1[C@@H](c2ccc3c(c2)OCO3)NC(=S)N[C@@]1(O)C(F)(F)F` returned an IC50 of 67 µM.

For `CCOC(=O)C1=C(C(F)(F)F)NC(=S)NC1c1ccc2c(c1)OCO2` (stereo unspecified), it took 12.2 µM to reach half-maximal inhibition (IC50).

With `O=C(c1cccs1)[C@@H]1[C@@H](c2cccc(O)c2)NC(=S)N[C@@]1(O)C(F)(F)F`, the IC50 was determined as 72 µM. Compared with the last compound, the IC50 is about 5.9-fold higher.

In turn, `CCOC(=O)[C@@H]1[C@@H](c2ccc3c(c2)OCO3)NC(=S)N[C@@]1(O)C(F)(F)F` showed an IC50 of 75 µM.

`O=C(c1ccc2ccccc2c1)[C@@H]1[C@@H](c2ccc3c(c2)OCO3)NC(=S)N[C@@]1(O)C(F)(F)F` yielded an IC50 of 9.9 µM.
